Values after ≈ are worked out from the molar mass of the structure shown.
Legend:
Escherichia coli [1] = test: Antimicrobial activity against Escherichia coli TOP10; type: functional
Summary of the method: (§1)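 MICs by broth microdilution and Etest, interpreted per CLSI guidelines. Strains tested were host E. coli TOP10, and TOP10 carrying pBcSau13 (pBK-CMV vector, kanamycin-resistant) holding a Sau3AI fragment of B. cenocepacia 212 DNA that encodes PenB1.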

Burkholderia cenocepacia [2] = test: Antimicrobial activity against Burkholderia cenocepacia 212 expressing beta-lactamase PenB3; type: functional
Summary of the method: (§2)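 MICs measured by broth microdilution and by Etest on clinical B. cenocepacia isolates grown for 18 h in Trypticase soy broth (30°C and 37°C). Susceptibility was read against CLSI guidelines.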

Burkholderia cenocepacia [3] = test: Antimicrobial activity against Burkholderia cenocepacia 07-34 expressing beta-lactamase PenB1; type: functional; summary of the method: as §2
Burkholderia cenocepacia [4] = test: Antimicrobial activity against Burkholderia cenocepacia 09-54 expressing beta-lactamase PenB2; type: functional; summary of the method: as §2
Escherichia coli [5] = test: Antimicrobial activity against Escherichia coli TOP10 harboring beta-lactamase PenB1; type: functional; summary of the method: as §1
Burkholderia cenocepacia [6] = test: Antimicrobial activity against Burkholderia cenocepacia 5007902 expressing beta-lactamase PenB4; type: functional; summary of the method: as §2
[7] = substrate: CC(=O)OCC1=C(C(=O)O)N2C(=O)[C@@H](NC(=O)Cc3cccs3)[C@H]2SC1; settings: Burkholderia cenocepacia; 07-34
[8] = substrate: CCN1CCN(C(=O)N[C@@H](C(=O)N[C@@H]2C(=O)N3[C@@H]2SC(C)(C)[C@@H]3C(=O)O)c2ccccc2)C(=O)C1=O; settings: Burkholderia cenocepacia; 07-34
[9] = substrate: CC(C)(O/N=C(\C(=O)N[C@@H]1C(=O)N2C(C(=O)[O-])=C(C[n+]3ccccc3)CS[C@H]12)c1csc(N)n1)C(=O)O; settings: Burkholderia cenocepacia; 07-34
[10] = substrate: C[C@@H](O)[C@H]1C(=O)N2C(C(=O)O)=C(SCCNC=N)C[C@H]12; settings: Burkholderia cenocepacia; 07-34
[11] = substrate: CC1(C)S[C@@H]2[C@H](NC(=O)Cc3ccccc3)C(=O)N2[C@H]1C(=O)O; settings: Burkholderia cenocepacia; 07-34
[12] = substrate: CC1(C)S[C@@H]2[C@H](NC(=O)[C@H](N)c3ccccc3)C(=O)N2[C@H]1C(=O)O; settings: Burkholderia cenocepacia; 07-34
[13] = substrate: C[C@H]1[C@H](NC(=O)/C(=N\OC(C)(C)C(=O)O)c2csc(N)n2)C(=O)N1S(=O)(=O)O; settings: Burkholderia cenocepacia; 07-34
[14] = substrate: C[C@@H](O)[C@H]1C(=O)N2C(C(=O)O)=C(S[C@@H]3CN[C@H](C(=O)N(C)C)C3)[C@H](C)[C@H]12; settings: Burkholderia cenocepacia; 07-34
[15] = substrate: CO/N=C(\C(=O)N[C@@H]1C(=O)N2C(C(=O)O)=C(COC(N)=O)CS[C@H]12)c1ccco1; settings: Burkholderia cenocepacia; 07-34
[16] = substrate: CO/N=C(\C(=O)N[C@@H]1C(=O)N2C(C(=O)[O-])=C(C[N+]3(C)CCCC3)CS[C@H]12)c1csc(N)n1; settings: Burkholderia cenocepacia; 07-34
[17] = substrate: CC1(C)S[C@@H]2[C@H](NC(=O)[C@H](C(=O)O)c3ccsc3)C(=O)N2[C@H]1C(=O)O; settings: Burkholderia cenocepacia; 07-34
[18] = substrate: CO/N=C(\C(=O)N[C@@H]1C(=O)N2C(C(=O)O)=C(COC(C)=O)CS[C@H]12)c1csc(N)n1; settings: Burkholderia cenocepacia; 07-34
[19] = substrate: CC(=O)OCC1=C(C(=O)O)N2C(=O)[C@@H](NC(=O)Cc3cccs3)[C@H]2SC1; settings: Burkholderia cenocepacia; 07-34; remark: listed apart in the source
[20] = substrate: CCN1CCN(C(=O)N[C@@H](C(=O)N[C@@H]2C(=O)N3[C@@H]2SC(C)(C)[C@@H]3C(=O)O)c2ccccc2)C(=O)C1=O; settings: Burkholderia cenocepacia; 07-34; remark: listed apart in the source
[21] = substrate: CC(C)(O/N=C(\C(=O)N[C@@H]1C(=O)N2C(C(=O)[O-])=C(C[n+]3ccccc3)CS[C@H]12)c1csc(N)n1)C(=O)O; settings: Burkholderia cenocepacia; 07-34; remark: listed apart in the source
[22] = substrate: C[C@@H](O)[C@H]1C(=O)N2C(C(=O)O)=C(SCCNC=N)C[C@H]12; settings: Burkholderia cenocepacia; 07-34; remark: listed apart in the source
[23] = substrate: CC1(C)S[C@@H]2[C@H](NC(=O)Cc3ccccc3)C(=O)N2[C@H]1C(=O)O; settings: Burkholderia cenocepacia; 07-34; remark: listed apart in the source
[24] = substrate: CC1(C)S[C@@H]2[C@H](NC(=O)[C@H](N)c3ccccc3)C(=O)N2[C@H]1C(=O)O; settings: Burkholderia cenocepacia; 07-34; remark: listed apart in the source
[25] = substrate: C[C@H]1[C@H](NC(=O)/C(=N\OC(C)(C)C(=O)O)c2csc(N)n2)C(=O)N1S(=O)(=O)O; settings: Burkholderia cenocepacia; 07-34; remark: listed apart in the source
[26] = substrate: C[C@@H](O)[C@H]1C(=O)N2C(C(=O)O)=C(S[C@@H]3CN[C@H](C(=O)N(C)C)C3)[C@H](C)[C@H]12; settings: Burkholderia cenocepacia; 07-34; remark: listed apart in the source
[27] = substrate: CO/N=C(\C(=O)N[C@@H]1C(=O)N2C(C(=O)O)=C(COC(N)=O)CS[C@H]12)c1ccco1; settings: Burkholderia cenocepacia; 07-34; remark: listed apart in the source
[28] = substrate: CO/N=C(\C(=O)N[C@@H]1C(=O)N2C(C(=O)[O-])=C(C[N+]3(C)CCCC3)CS[C@H]12)c1csc(N)n1; settings: Burkholderia cenocepacia; 07-34; remark: listed apart in the source
[29] = substrate: CC1(C)S[C@@H]2[C@H](NC(=O)[C@H](C(=O)O)c3ccsc3)C(=O)N2[C@H]1C(=O)O; settings: Burkholderia cenocepacia; 07-34; remark: listed apart in the source
[30] = substrate: CO/N=C(\C(=O)N[C@@H]1C(=O)N2C(C(=O)O)=C(COC(C)=O)CS[C@H]12)c1csc(N)n1; settings: Burkholderia cenocepacia; 07-34; remark: listed apart in the source

Question: Which MIC (Escherichia coli [1]) does the source give for `CO[C@@]1(NC(=O)Cc2cccs2)C(=O)N2C(C(=O)O)=C(COC(N)=O)CS[C@@H]21` [CEFOXITIN] here?
Answer: 8 µg/mL (≈ 18.7 µM)

Question: And the MIC (Burkholderia cenocepacia [2])?
Answer: 512 µg/mL (≈ 1200 µM)

Question: What about the MIC (Burkholderia cenocepacia [3]) of the same molecule?
Answer: 512 µg/mL (≈ 1200 µM)

Question: What about the MIC (Burkholderia cenocepacia [4]) of the same molecule?
Answer: 512 µg/mL (≈ 1200 µM)

Question: What about the MIC (Escherichia coli [5]) of the same molecule?
Answer: 8 µg/mL (≈ 18.7 µM)

Question: And the MIC (Burkholderia cenocepacia [6])?
Answer: 512 µg/mL (≈ 1200 µM)

Question: Which results are given for `CO/N=C(\C(=O)N[C@@H]1C(=O)N2C(C(=O)O)=C(COC(C)=O)CS[C@H]12)c1csc(N)n1` [CEFOTAXIME]?
Answer: MIC (Escherichia coli [1]): 0.06 µg/mL (≈ 0.132 µM); MIC (Burkholderia cenocepacia [2]): 512 µg/mL (≈ 1120 µM); MIC (Burkholderia cenocepacia [3]): 1 µg/mL (≈ 2.2 µM); MIC (Burkholderia cenocepacia [4]): 512 µg/mL (≈ 1120 µM); MIC (Escherichia coli [5]): 0.25 µg/mL (≈ 0.549 µM); MIC (Burkholderia cenocepacia [6]): 4 µg/mL (≈ 8.78 µM)

Question: For `CO/N=C(\C(=O)N[C@@H]1C(=O)N2C(C(=O)[O-])=C(C[N+]3(C)CCCC3)CS[C@H]12)c1csc(N)n1`, which MIC (Burkholderia cenocepacia [2]) is on record?
Answer: 64 µg/mL (≈ 133 µM)

Question: What about the MIC (Burkholderia cenocepacia [3]) of the same molecule?
Answer: 32 µg/mL (≈ 66.6 µM)

Question: What about the MIC (Burkholderia cenocepacia [4]) of the same molecule?
Answer: 64 µg/mL (≈ 133 µM)

Question: What about the MIC (Burkholderia cenocepacia [6]) of the same molecule?
Answer: 1 µg/mL (≈ 2.08 µM)

Question: What does the source list for `CC(C)(O/N=C(\C(=O)N[C@@H]1C(=O)N2C(C(=O)[O-])=C(C[n+]3ccccc3)CS[C@H]12)c1csc(N)n1)C(=O)O` [CEFTAZIDIME]?
Answer: MIC (Escherichia coli [1]): 0.5 µg/mL (≈ 0.915 µM); MIC (Burkholderia cenocepacia [2]): 16 µg/mL (≈ 29.3 µM); MIC (Burkholderia cenocepacia [3]): 4 µg/mL (≈ 7.32 µM); MIC (Burkholderia cenocepacia [4]): 32 µg/mL (≈ 58.5 µM); MIC (Escherichia coli [5]): 1 µg/mL (≈ 1.83 µM); MIC (Burkholderia cenocepacia [6]): 0.25 µg/mL (≈ 0.457 µM)

Question: Which results are given for `C[C@H]1[C@H](NC(=O)/C(=N\OC(C)(C)C(=O)O)c2csc(N)n2)C(=O)N1S(=O)(=O)O` [AZTREONAM]?
Answer: MIC (Burkholderia cenocepacia [2]): 512 µg/mL (≈ 1180 µM); MIC (Burkholderia cenocepacia [3]): 4 µg/mL (≈ 9.19 µM); MIC (Burkholderia cenocepacia [4]): 512 µg/mL (≈ 1180 µM); MIC (Escherichia coli [5]): 0.5 µg/mL (≈ 1.15 µM); MIC (Burkholderia cenocepacia [6]): 16 µg/mL (≈ 36.7 µM)

B1: PenB class A beta-lactamase (Burkholderia cenocepacia), B8R6A5 (protein)
chain: MTYSSKRRTLLLAAATAPLVLTATACASRQAAAPDPATAAAAAAADAMAPAAAAATLADLERDAGGRLGVCAIDTASGRVIEHRAGERFPFCSTFKAMLSAAVLAQSVERPGLLQQRVKYTKADLVNYSPVSEKHVGAGMTVAALCEATIQYSDNSAANLLMKLIGGPSAVTAYARSIGDDAFRLDRWETELNTALPGDPRDTTTPAAMAASIRVLTLGDALPAAQRAQLVAWLRGNKVGDKRIRAGVPAGWTVGDKTGTGDYGTTNDAGVIWPTSRAPIVLAVYYTQTRADARAKDDVIASVARIVAQTFG
Question: With B1 as the molecule, how does the Km [7] read?
Answer: 100 µM

Question: And the kcat [7]?
Answer: 300 s⁻¹

Question: What about the Km [8] of the same molecule?
Answer: 10 µM

Question: And the kcat [8]?
Answer: 5 s⁻¹

Question: What about the Km [9] of the same molecule?
Answer: 3000 µM

Question: And the kcat [9]?
Answer: 1.5 s⁻¹

Question: And the Km [10]?
Answer: 60 µM

Question: And the kcat [10]?
Answer: 0.1 s⁻¹

Question: What about the Km [11] of the same molecule?
Answer: 25 µM

Question: And the kcat [11]?
Answer: 130 s⁻¹

Question: What about the Km [12] of the same molecule?
Answer: 100 µM

Question: What about the kcat [12] of the same molecule?
Answer: 70 s⁻¹

Question: What about the Km [13] of the same molecule?
Answer: 2500 µM

Question: And the kcat [13]?
Answer: 30 s⁻¹

Question: And the Km [14]?
Answer: 2500 µM

Question: And the kcat [14]?
Answer: 1 s⁻¹

Question: And the Km [15]?
Answer: 80 µM

Question: What about the kcat [15] of the same molecule?
Answer: 170 s⁻¹

Question: What about the Km [16] of the same molecule?
Answer: 1000 µM

Question: And the kcat [16]?
Answer: 10 s⁻¹

Question: And the Km [17]?
Answer: 60 µM

Question: And the kcat [17]?
Answer: 15 s⁻¹

Question: And the Km [18]?
Answer: 150 µM

Question: What about the kcat [18] of the same molecule?
Answer: 20 s⁻¹

Question: What about the kcat/Km [19] of the same molecule?
Answer: 3e+06 M⁻¹ s⁻¹

Question: What about the kcat/Km [20] of the same molecule?
Answer: 500000 M⁻¹ s⁻¹

Question: And the kcat/Km [21]?
Answer: 500000 M⁻¹ s⁻¹

Question: And the kcat/Km [22]?
Answer: 2e+06 M⁻¹ s⁻¹

Question: And the kcat/Km [23]?
Answer: 5.2e+06 M⁻¹ s⁻¹

Question: What about the kcat/Km [24] of the same molecule?
Answer: 700000 M⁻¹ s⁻¹

Question: What about the kcat/Km [25] of the same molecule?
Answer: 1e+07 M⁻¹ s⁻¹

Question: And the kcat/Km [26]?
Answer: 500 M⁻¹ s⁻¹

Question: What about the kcat/Km [27] of the same molecule?
Answer: 2.1e+06 M⁻¹ s⁻¹

Question: And the kcat/Km [28]?
Answer: 1e+07 M⁻¹ s⁻¹

Question: And the kcat/Km [29]?
Answer: 250000 M⁻¹ s⁻¹

Question: What about the kcat/Km [30] of the same molecule?
Answer: 130000 M⁻¹ s⁻¹

Source: ChEMBL document CHEMBL1629643, “Naturally occurring Class A ss-lactamases from the Burkholderia cepacia complex” (Antimicrob Agents Chemother, 2009)
